Tests used:
[1] = biological target: T1, Muscarinic acetylcholine receptor M2 and M4 (Homo sapiens) (UniProt P08173+P08172); assay: Selectivity ratio of ki for muscarinic M4 receptor (unknown origin) expressed in CHO cells to muscarinic M2 receptor (unknown origin) expressed in CHO cells; format: cell-based
Summary of the method: (§1)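 Ratio of mean Ki values. Each Ki came from an individual [3H]NMS competition experiment at the given CHO-hMxR subtype, converting IC50 to Ki by Cheng-Prusoff before averaging.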

[2] = biological target: T2, Muscarinic acetylcholine receptors; M2 & M3 (Homo sapiens) (UniProt P20309+P08172); assay: Selectivity ratio of Ki for muscarinic M3 receptor (unknown origin) expressed in CHO cells to Ki for muscarinic M2 receptor (unknown origin) expressed in CHO cells; format: cell-based; summary of the method: as §1
T2 sequence (P20309 whole entry, looked up, one chain of several): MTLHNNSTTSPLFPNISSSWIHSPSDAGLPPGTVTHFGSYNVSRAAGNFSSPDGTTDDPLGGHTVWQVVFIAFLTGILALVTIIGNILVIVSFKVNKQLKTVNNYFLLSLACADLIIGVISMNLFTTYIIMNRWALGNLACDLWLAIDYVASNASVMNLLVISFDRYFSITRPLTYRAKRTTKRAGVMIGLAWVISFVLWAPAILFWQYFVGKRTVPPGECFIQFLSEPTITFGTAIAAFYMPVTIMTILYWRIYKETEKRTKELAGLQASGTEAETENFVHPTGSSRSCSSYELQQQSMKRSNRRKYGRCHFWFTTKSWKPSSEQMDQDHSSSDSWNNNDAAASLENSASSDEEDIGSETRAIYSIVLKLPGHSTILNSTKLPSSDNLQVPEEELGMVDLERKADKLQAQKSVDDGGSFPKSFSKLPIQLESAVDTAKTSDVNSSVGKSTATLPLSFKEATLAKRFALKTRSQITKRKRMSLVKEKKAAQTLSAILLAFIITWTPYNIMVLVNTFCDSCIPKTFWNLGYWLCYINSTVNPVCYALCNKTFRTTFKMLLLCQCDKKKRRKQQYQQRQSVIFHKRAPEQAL

[3] = biological target: T3, Muscarinic acetylcholine receptor M5 (Homo sapiens, UniProt P08912); assay: Binding affinity to muscarinic M5 receptor (unknown origin) expressed in CHO cells; format: cell-based
T3 sequence (P08912 whole entry): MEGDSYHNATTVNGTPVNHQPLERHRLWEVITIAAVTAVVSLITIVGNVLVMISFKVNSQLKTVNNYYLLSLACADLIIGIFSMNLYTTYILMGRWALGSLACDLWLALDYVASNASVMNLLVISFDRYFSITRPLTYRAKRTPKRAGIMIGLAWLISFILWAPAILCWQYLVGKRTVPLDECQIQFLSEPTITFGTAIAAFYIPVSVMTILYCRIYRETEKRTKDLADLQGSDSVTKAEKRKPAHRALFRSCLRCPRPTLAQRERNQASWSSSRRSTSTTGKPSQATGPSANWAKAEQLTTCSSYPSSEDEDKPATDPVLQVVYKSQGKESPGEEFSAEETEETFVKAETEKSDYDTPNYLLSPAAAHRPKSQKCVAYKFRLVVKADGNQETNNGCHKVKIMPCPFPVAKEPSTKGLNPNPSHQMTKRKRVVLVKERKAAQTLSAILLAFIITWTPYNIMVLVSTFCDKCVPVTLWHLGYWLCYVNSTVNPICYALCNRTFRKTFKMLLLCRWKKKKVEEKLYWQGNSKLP
Summary of the method: (§2)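 [3H]NMS competition binding on intact CHO-hMxR cells in L15 medium with 1% BSA, 3 h at 22 ± 1 °C with gentle shaking. [3H]NMS was 0.2 nM (M1, M2, M3), 0.1 nM (M4) or 0.3 nM (M5). […] Cells were lysed in urea/acetic acid/Triton and counted by liquid scintillation. Ki from Cheng-Prusoff. Triplicates, ≥3 experiments.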

[4] = biological target: T4, Muscarinic acetylcholine receptors; M1 & M2 (Homo sapiens) (UniProt P11229+P08172); assay: Selectivity ratio of Ki for muscarinic M1 receptor (unknown origin) expressed in CHO cells to Ki for muscarinic M2 receptor (unknown origin) expressed in CHO cells; format: cell-based; summary of the method: as §1
[5] = biological target: T5, Muscarinic acetylcholine receptor M4 (Homo sapiens, UniProt P08173); assay: Binding affinity to muscarinic M4 receptor (unknown origin) expressed in CHO cells; format: cell-based; summary of the method: as §2
T5 sequence (P08173 whole entry): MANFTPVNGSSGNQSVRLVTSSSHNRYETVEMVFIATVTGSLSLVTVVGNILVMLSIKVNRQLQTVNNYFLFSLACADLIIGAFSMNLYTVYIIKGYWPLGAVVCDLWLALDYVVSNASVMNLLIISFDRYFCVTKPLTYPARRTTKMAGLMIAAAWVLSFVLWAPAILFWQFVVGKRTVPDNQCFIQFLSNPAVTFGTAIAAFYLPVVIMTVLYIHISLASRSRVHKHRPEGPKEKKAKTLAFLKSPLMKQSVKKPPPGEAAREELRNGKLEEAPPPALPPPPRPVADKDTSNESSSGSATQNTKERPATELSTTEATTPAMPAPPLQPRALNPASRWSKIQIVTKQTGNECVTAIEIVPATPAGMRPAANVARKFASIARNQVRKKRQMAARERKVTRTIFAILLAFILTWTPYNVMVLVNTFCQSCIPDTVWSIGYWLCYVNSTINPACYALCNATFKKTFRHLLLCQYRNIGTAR

[6] = biological target: T6, Muscarinic acetylcholine receptor M2 and M5 (Homo sapiens) (UniProt P08172+P08912); assay: Selectivity ratio of ki for muscarinic M5 receptor (unknown origin) expressed in CHO cells to muscarinic M2 receptor (unknown origin) expressed in CHO cells; format: cell-based; summary of the method: as §1
[7] = biological target: T7, Muscarinic acetylcholine receptor M3 (Homo sapiens, UniProt P20309); assay: Binding affinity to muscarinic M3 receptor (unknown origin) expressed in CHO cells; format: cell-based; summary of the method: as §2
T7 sequence (P20309 whole entry): as the sequence (P20309 whole entry, looked up, one chain of several) above

[8] = biological target: T8, Muscarinic acetylcholine receptor M1 (Homo sapiens, UniProt P11229); assay: Binding affinity to muscarinic M1 receptor (unknown origin) expressed in CHO cells; format: cell-based; summary of the method: as §2
T8 sequence (P11229 whole entry): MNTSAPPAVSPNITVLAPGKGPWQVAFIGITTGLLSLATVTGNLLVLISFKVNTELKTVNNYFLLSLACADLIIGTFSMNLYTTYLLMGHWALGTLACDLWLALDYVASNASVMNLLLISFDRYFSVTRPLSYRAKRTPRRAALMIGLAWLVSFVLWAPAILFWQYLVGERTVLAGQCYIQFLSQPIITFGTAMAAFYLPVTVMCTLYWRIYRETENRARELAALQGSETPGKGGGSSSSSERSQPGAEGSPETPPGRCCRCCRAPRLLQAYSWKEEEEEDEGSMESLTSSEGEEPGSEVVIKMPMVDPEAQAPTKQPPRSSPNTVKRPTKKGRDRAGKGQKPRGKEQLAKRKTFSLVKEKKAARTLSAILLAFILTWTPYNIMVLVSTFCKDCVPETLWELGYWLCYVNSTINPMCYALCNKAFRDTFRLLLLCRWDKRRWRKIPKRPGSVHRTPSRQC

[9] = biological target: T9, Muscarinic acetylcholine receptor M2 (Homo sapiens, UniProt P08172); assay: Binding affinity to muscarinic M2 receptor (unknown origin) expressed in CHO cells; format: cell-based; summary of the method: as §2
T9 sequence (P08172 whole entry): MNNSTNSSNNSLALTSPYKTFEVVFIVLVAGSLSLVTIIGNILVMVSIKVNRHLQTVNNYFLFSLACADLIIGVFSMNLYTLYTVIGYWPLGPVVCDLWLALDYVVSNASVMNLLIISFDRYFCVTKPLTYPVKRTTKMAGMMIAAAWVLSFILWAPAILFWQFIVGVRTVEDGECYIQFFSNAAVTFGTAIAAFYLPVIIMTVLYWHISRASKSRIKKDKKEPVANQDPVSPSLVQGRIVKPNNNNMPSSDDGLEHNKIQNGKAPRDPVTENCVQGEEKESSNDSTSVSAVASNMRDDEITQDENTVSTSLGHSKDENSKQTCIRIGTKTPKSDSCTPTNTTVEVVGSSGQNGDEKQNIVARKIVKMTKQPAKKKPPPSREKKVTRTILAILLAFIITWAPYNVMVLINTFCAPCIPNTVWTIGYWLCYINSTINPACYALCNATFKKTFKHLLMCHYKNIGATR

[10] = Stability of the compound in human plasma:PBS of pH 7.4 (1:2) assessed as intact compound at 100 uM incubated for 1 hr by LC-MS analysis; format: ADME, cell-free; details: plasma diluted with PBS (1:2), read-out: Stability
Summary of the method: (§3)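 Compound added at 100 μM (from 5 mM stock in acetonitrile/0.04% TFA 3:7) to heparinized human plasma/PBS pH 7.4 (1:2 v/v) with 10 μM 1-methyl-D-tryptophan as internal standard. Incubated shaking at 37 °C in triplicate. Aliquots were EtOH/acetonitrile-precipitated and analysed by RP-HPLC at 220 nm, with recovery correction against four-point calibrations.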

[11] = biological target: T7, Muscarinic acetylcholine receptor M3; assay: Displacement of [3H]-NMS from human muscarinic M3 receptor expressed in CHO-K9 cells after 3 hrs by microbeta2 scintillation counting method; format: cell-based; summary of the method: as §2
[12] = biological target: T8, Muscarinic acetylcholine receptor M1; assay: Displacement of [3H]-NMS from human muscarinic M1 receptor expressed in CHO-K9 cells after 3 hrs by microbeta2 scintillation counting method; format: cell-based; summary of the method: as §2
[13] = biological target: T9, Muscarinic acetylcholine receptor M2; assay: Displacement of [3H]-NMS from human muscarinic M2 receptor expressed in CHO-K9 cells after 3 hrs by microbeta2 scintillation counting method; format: cell-based; summary of the method: as §2
[14] = biological target: T6, Muscarinic acetylcholine receptor M2 and M5 (Homo sapiens); assay: Selectivity ratio of Ki for human muscarinic M5 receptor expressed in CHO-K9 cells to Ki for human muscarinic M2 receptor expressed in CHO-K9 cells; format: cell-based; summary of the method: as §1
[15] = biological target: T2, Muscarinic acetylcholine receptors; M2 & M3 (Homo sapiens); assay: Selectivity ratio of Ki for human muscarinic M3 receptor expressed in CHO-K9 cells to Ki for human muscarinic M2 receptor expressed in CHO-K9 cells; format: cell-based; summary of the method: as §1
[16] = Stability of the compound in human plasma used as 1:2 ratio of plasma to pH 7.4 PBS assessed as intact compound at 100 uM incubated for 24 hr […]; format: ADME, cell-free; details: plasma diluted with PBS (1:2), read-out: Stability
[17] = Stability of the compound in human plasma used as 1:2 ratio of plasma to pH 7.4 PBS assessed as intact compound at 100 uM incubated for 6 hr […]; format: ADME, cell-free; details: plasma diluted with PBS (1:2), read-out: Stability
[18] = biological target: T5, Muscarinic acetylcholine receptor M4; assay: Displacement of [3H]-NMS from human muscarinic M4 receptor expressed in CHO-K9 cells after 3 hrs by microbeta2 scintillation counting method; format: cell-based; summary of the method: as §2
[19] = Stability of the compound in human plasma used as 1:2 ratio of plasma to pH 7.4 PBS assessed as intact compound at 100 uM incubated for 48 hr by LC-MS analysis; format: ADME, cell-free; details: plasma diluted with PBS (1:2), read-out: Stability; summary of the method: as §3
[20] = biological target: T1, Muscarinic acetylcholine receptor M2 and M4 (Homo sapiens); assay: Selectivity ratio of Ki for human muscarinic M4 receptor expressed in CHO-K9 cells to Ki for human muscarinic M2 receptor expressed in CHO-K9 cells; format: cell-based; summary of the method: as §1
[21] = biological target: T4, Muscarinic acetylcholine receptors; M1 & M2 (Homo sapiens); assay: Selectivity ratio of Ki for human muscarinic M1 receptor expressed in CHO-K9 cells to Ki for human muscarinic M2 receptor expressed in CHO-K9 cells; format: cell-based; summary of the method: as §1
[22] = biological target: T3, Muscarinic acetylcholine receptor M5; assay: Displacement of [3H]-NMS from human muscarinic M5 receptor expressed in CHO-K9 cells after 3 hrs by microbeta2 scintillation counting method; format: cell-based; summary of the method: as §2

CCCC(C)(C)C(=O)N(CC)CCCC1CCN(CC(=O)N2c3ccccc3NC(=O)c3ccccc32)CC1
Ratio Ki [1]: 6.3
Ratio Ki [2]: 50
Ki [3]: 316 nM
Ratio Ki [4]: 40
Ki [5]: 50.1 nM
Ratio Ki [6]: 40
Ki [7]: 398 nM
Ki [8]: 316 nM
Ki [9]: 7.94 nM

CC(=O)N[C@@H](CCCNC(=N)N)C(=O)N[C@@H](CCCCN)C(=O)NCC(=O)NCCCCC1CCN(CC(=O)N2c3ccccc3NC(=O)c3ccccc32)CC1
remaining at 1 h, 100 µM [10]: > 99%
Ki [11]: 776 nM
Ki [12]: 22.9 nM
Ki [13]: 1.48 nM
Ratio Ki [14]: 260
Ratio Ki [15]: 620
remaining at 24 h, 100 µM [16]: > 99%
remaining at 6 h, 100 µM [17]: > 99%
Ki [18]: 17.4 nM
remaining at 48 h, 100 µM [19]: 83%
Ratio Ki [20]: 11
Ratio Ki [21]: 15
Ki [22]: 363 nM

CCN(CC)CCCCC1CCN(CC(=O)N2c3ccccc3C(=O)Nc3cccnc32)CC1
Ki [3]: 1260 nM
Ki [5]: 7.94 nM
Ki [7]: 100 nM
Ki [8]: 50.1 nM

From ChEMBL document CHEMBL4396879, “Conjugation of Short Peptides to Dibenzodiazepinone-Type Muscarinic Acetylcholine Receptor Ligands Determines M2R Selectivity” (J Med Chem, 2019)
